High-throughput results deposited in PubChem BioAssay by several laboratories.
SKKanGAS inh = inhibitors of SKKanGAS S. pyogenes growth in kanamycin (SK-promoter or general growth effect) | BacTiter-Glo, 6 h | inhibition, % at 7.5 µM | 300,000 compounds, 1.3% hits;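 active = mean replicate score, as percent of positive control median, at least 50; inconclusive = mean below 50 but one replicate at or above 50; inactive = mean and every replicate below 50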;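 also: strain carries kanamycin resistance gene driven by streptokinase promoter and grows in 40 µg/ml kanamycin; loss of luminescence reflects streptokinase promoter inhibition or plain growth inhibition; 0% = median of DMSO wells and 100% = positive control at its reference dose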
Beta cell apopt = beta cell apoptosis inhibition. protection from apoptosis, % (concentration not given with the values). 300,000 compounds, 0.8% hits. INS-1E cytokine-induced death, ATP luminescence, 48 h; percent of positive-control rescue, neutral wells zero. AID 435005;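 active = Every replicate reaches about 75%, or at least half do and their mean reaches it too, limit read from the data; inconclusive = At least half of replicates reach the limit but their mean does not; inactive = Under half of replicates reach the limit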;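 also: 0% = cytokine-treated negative control wells and 100% = positive control rescue; higher means more ATP so stronger rescue from cytokine killing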
Calb FLC = affects C. albicans growth with fluconazole; AID 1979; C. albicans CaCi-2 (fluconazole-resistant clinical isolate) + fluconazole, Alamar Blue growth, 48 h; 300,000 compounds, 0.57% hits; growth inhibition, % (no concentration beside the values);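 active = growth inhibition above about 58% in most replicates, limit read from the data, passing the limit was not always enough; inconclusive = exactly half the replicates above a set limit; inactive = most replicates below a set limit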;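 also: all wells also contain fluconazole at 8 µg/ml as a sub-toxic cotreatment; 0% = median of DMSO wells and 100% = median of geldanamycin control wells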
CSC inhib = cancer stem cell inhibition; cancer stem cell-like cells viability, luminescence; inhibition, % at 7.5 µM; 300,000 compounds, 1.1% hits; in the data active = inhibition above about 75%; inconclusive = no clear call, values can overlap the other calls; tested in HMLE shEcad cells
Mdm2 MdmX PPI = inhibitors of human Mdm2/MdmX interaction; SaOS-2 split-luciferase Mdm2/MdmX complementation, luminescence; inhibition, % at 8 µM; 330,000 compounds, 3% hits;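 active = inhibition of at least 50% at 8 µM in the primary screen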
Target sequence (O15151 whole entry, looked up): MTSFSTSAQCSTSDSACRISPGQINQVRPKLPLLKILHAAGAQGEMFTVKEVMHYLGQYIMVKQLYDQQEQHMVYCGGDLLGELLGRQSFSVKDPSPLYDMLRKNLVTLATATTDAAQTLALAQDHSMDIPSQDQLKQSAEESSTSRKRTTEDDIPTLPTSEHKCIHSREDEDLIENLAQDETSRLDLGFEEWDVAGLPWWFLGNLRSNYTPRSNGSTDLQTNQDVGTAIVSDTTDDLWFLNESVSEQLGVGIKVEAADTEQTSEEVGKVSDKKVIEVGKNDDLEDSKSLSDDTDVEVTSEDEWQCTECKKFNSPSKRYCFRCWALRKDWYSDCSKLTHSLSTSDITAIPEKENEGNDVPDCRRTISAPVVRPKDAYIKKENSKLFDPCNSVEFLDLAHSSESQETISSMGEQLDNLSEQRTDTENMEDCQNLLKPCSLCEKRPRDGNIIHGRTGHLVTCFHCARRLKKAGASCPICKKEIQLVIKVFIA
Target sequence (Q00987 whole entry, looked up): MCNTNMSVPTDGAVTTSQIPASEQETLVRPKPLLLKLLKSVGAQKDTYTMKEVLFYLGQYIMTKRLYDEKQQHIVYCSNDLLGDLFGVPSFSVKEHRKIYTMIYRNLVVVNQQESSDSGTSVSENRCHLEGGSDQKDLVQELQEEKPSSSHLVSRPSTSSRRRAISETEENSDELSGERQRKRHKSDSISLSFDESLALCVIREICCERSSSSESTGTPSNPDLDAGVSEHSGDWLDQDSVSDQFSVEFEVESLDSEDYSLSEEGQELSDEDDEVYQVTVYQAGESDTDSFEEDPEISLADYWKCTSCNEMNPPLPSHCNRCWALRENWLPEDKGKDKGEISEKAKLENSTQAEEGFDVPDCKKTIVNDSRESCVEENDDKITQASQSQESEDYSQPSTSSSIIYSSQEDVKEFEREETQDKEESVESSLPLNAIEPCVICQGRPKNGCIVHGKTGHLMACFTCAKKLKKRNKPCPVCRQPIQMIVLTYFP
T cruzi inh = blocks replication of Trypanosoma cruzi | T. cruzi beta-gal in NIH3T3, luminescence, 90 h | inhibition, % (no concentration beside the values) | 300,000 compounds, 1.4% hits;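 active = mean inhibition across valid replicates above about 55%, limit read from the data; inconclusive = mean below that limit but half or more replicates reach it; inactive = mean below it, under half of replicates reach it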;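 also: signal also drops with host cell toxicity which is not excluded here; 0% = plate median of DMSO wells and 100% = zero luminescence signal; higher percent means less beta-gal luminescence so fewer parasites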
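System: Mouse NIH/3T3 fibroblasts infected with β-gal-expressing T. cruzi Tulahuen C4 | Quantity: NIH/3T3 cells, 5,000 per well | Reagent: 5000 reporter trypomastigotes per well | Dosing: Compound pinned at 50 nL/well, DMSO | Schedule: 3 h host attachment, then at least 90 h co-culture | Detection: GalScreen luminescence, 60 min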
An asterisk follows results filed as active; ? = inconclusive; . = not tested or not shown. An excerpt weighted towards active compounds, which were near 5.7% of everything screened.

SMILES	SKKanGAS inh	Beta cell apopt	Calb FLC	CSC inhib	Mdm2 MdmX PPI	T cruzi inh
CN(c1ccccc1)S(=O)(=O)c1ccc(C(=O)Nc2nnc(C3CC3)o2)cc1	10	-1	-13	25	40	?
O=C(OCC(=O)N1CCN(C(=O)c2ccco2)CC1)c1cc(-c2cccc(Br)c2)nc2ccccc12	53*	1	-13	5	8	-5
S=C1NC[C@H](CC2CCCCC2)N1CCc1cccc2ccccc12	17	-2	-17	21	1	-2
O=C(NNC(=O)c1ccccc1-n1cccc1)c1ccc(Cl)nc1	.	-2	.	.	-24	.
O=C(CCNC(=O)c1ccc(Br)cc1)Nc1nccs1	0	-1	112*	-8	2	3
O=[N+]([O-])c1ccc(N2CCN(C(=S)NCc3ccc(Cl)cc3)CC2)cc1	22	96*	-5	6	21	57*
C/C(=N\NC(=O)c1c[nH]c2ccccc12)c1ccccn1	17	17	-30	20	39	82*
Cc1ccc(NC(=O)c2ccc3c(c2)CCN3S(C)(=O)=O)cc1C	-6	4	1	-7	-2	-8
CC(C)N(Cc1ccccc1)C(=O)COC(=O)c1ccc(S(=O)(=O)N2CCOCC2)cc1	.	-1	.	3	11	.
CCOc1ccccc1OCCCC(=O)NNC(=O)c1ccc(F)cc1	.	.	.	.	17	.
Cc1ccc(CSc2nc3sc(C)c(C)c3c(=O)n2Cc2ccco2)cc1	78*	2	-13	?	17	24
FC(F)(F)c1cc(N2CCNCC2)c2ccccc2n1	-2	-4	1	-6	13	-4
Cc1cc(C)c2c(n1)sc1c(N3CCCCC3)ncnc12	1	8	-3	15	5	12
OC(CNCCc1ccc(C(F)(F)F)cc1)COc1cccc2ccccc12 (configuration not stated)	25	69	-7	96*	42	60*
COC(=O)c1ccccc1S(=O)(=O)N1CCC(C(=O)N(C)CCOc2ccccc2)CC1	-21	5	-3	8	8	12
O=C(c1ccc(Cl)cc1)c1c[nH]c(C(=O)NNc2ccccc2)c1	-7	3	?	95*	25	8
Cc1noc(/C=C/c2ccco2)c1S(=O)(=O)N1CCC(C(=O)NC(C)c2ccccc2)CC1 (configuration not stated)	6	-11	1	0	22	-11
Cc1ccc(NC(=O)CSCC(=O)OC(C)C(=O)Nc2ccccc2C)cc1 (configuration not stated)	.	.	.	.	15	.
CCCCNC(=O)[C@@](CC)(ONc1ccccc1C(F)(F)F)c1cccc2ccccc12	.	-1	.	29	23	.
CC1(C)CC(=O)C(C2C3=C(CC(C)(C)CC3=O)Oc3c(Br)cc(Br)cc32)=C(O)C1 (configuration not stated)	56*	-5	9	-3	33	1
COc1ccc(/C=C/C(=O)OCC(=O)NC2CCCC2)cc1	.	-6	.	.	-10	.
O/N=C/c1ccnc(SCc2ccc(Cl)cc2)n1	4	.	12	80*	16	.
Cc1cccnc1NC(=S)NC(=O)c1oc2ccccc2c1C	-11	1	-1	-13	-73	-4
CN1C(=O)c2cccc3c(S(N)(=O)=O)ccc1c23	-3	.	-5	-2	24	-28
COc1ccccc1N1CC(C)(C)C(=O)N(C(=O)c2ccc(Cl)cc2)C1=S	-15	85*	4	6	31	-3
SMILES	SKKanGAS inh	Beta cell apopt	Calb FLC	CSC inhib	Mdm2 MdmX PPI	T cruzi inh
Cc1ccc(N=Cc2cc(Cc3ccccc3Cl)cc([N+](=O)[O-])c2O)c(O)c1	?	4	109*	70	37	-2
CC1C(=O)N2CCCc3cc(NS(=O)(=O)c4ccccc4)cc1c32 (configuration not stated)	-5	-1	1	2	3	-10
COc1ccc(C(=O)NC(=S)N(C)C2CCCCC2)cc1Br	73*	12	11	21	37	60*
Sc1nnc(-c2ccc(Cl)cc2)n1Cc1ccccc1	.	6	.	76*	4	.
Cn1c(=O)c(C(=O)NCCO)c(O)c2ccccc21	-3	-6	3	-5	42	-13
O=C(Cc1cn(Cc2cccc(Cl)c2)c2ccccc12)N1CCCCCC1	14	-5	-1	8	20	59*
Nc1c(C(=O)NCc2ccccc2)c2nc3ccccc3nc2n1CCCN1CCOCC1	8	7	-13	31	17	25
Cc1cccc(N2CCN(c3cccc(C)c3)C2c2cccnc2)c1	2	.	?	38	14	66*
Cc1ccc(S(=O)(=O)/N=C2\C=C(Nc3cccc(C(=O)O)c3)C(=O)c3ccccc32)cc1	87*	21	18	.	-4	7
Cc1ccc(C(=O)Nc2cccc3[nH]c(C(F)(F)F)nc23)cc1	-6	78*	24	24	3	9
CCc1ccc(C(C)NC(=O)c2ccc(F)cc2)cc1 (configuration not stated)	-3	-6	1	-13	24	1
O=C(CCNC(=O)c1ccc([N+](=O)[O-])cc1)Nc1nccs1	-5	0	0	-12	-4	12
Cc1ccc(OCCOCCN2CCN(C)CC2)c(C(C)(C)C)c1	4	-1	-13	59	-9	51
CCOc1cc(C2NN=C(c3ccc(C)cc3)S2)ccc1O (configuration not stated)	.	0	.	105*	.	.
Cc1occc1C(=O)NNC(=O)COc1ccc(Br)cc1Br	-7	0	20	1	-56	-3
COc1ccc(C/C(=N\O)c2ccc(OC)cc2)cc1	-8	-4	-11	6	-13	12
CCCCOc1ccc(C(=O)Nc2ccc3c(c2)OCO3)cc1	2	1	-21	93*	-42	2
Cc1ccc(CN2CCSc3ccc(C(=O)NC4CCN(Cc5ccccc5)CC4)cc32)cc1	4	20	3	24	27	57*
COc1c(CC=C(C)C)cc(C2CC(=O)c3c(O)cc(O)cc3O2)c(CC=C(C)C)c1O (configuration not stated)	109*	0	3	-3	30	7
O=C/C=C/c1c(-c2ccccc2)cc2oc3ccccc3cc1-2	10	1	9	98*	-3	-7
